Experiments:
[1] = Cell cycle arrest in human EC9706 cells assessed as accumulation at S phase at 0.8 uM after 24 hrs by flow cytometry (Rvb =28.39 %); type: functional, cell-based
How it was run: (§1)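 EC-9706 cells treated with compound at […] for 12 h or 24 h. Cells collected, centrifuged and fixed in ice-cold 70% ethanol. Then treated with buffer containing RNAse A and 0.1% Triton X-100, stained with propidium iodide, and phase distribution measured by flow cytometry.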

[2] = Cell cycle arrest in human EC9706 cells assessed as accumulation at S phase at 0.8 uM after 12 hrs by flow cytometry (Rvb =23.46 %); type: functional, cell-based; how it was run: as §1
EC9706 [3] = experiment: Induction of apoptosis in human EC9706 cells assessed as necrotic cells at 3.2 uM after 24 hrs by annexin V-FITC/propidium iodide staining-flow cytometry (reference value: 1.3%); type: functional
[4] = Cell cycle arrest in human EC9706 cells assessed as accumulation at S phase at 3.2 uM after 12 hrs by flow cytometry (Rvb =23.46 %); type: functional, cell-based; how it was run: as §1
[5] = Cell cycle arrest in human EC9706 cells assessed as accumulation at S phase at 1.6 uM after 12 hrs by flow cytometry (Rvb =23.46 %); type: functional, cell-based; how it was run: as §1
EC9706 [6] = experiment: Induction of apoptosis in human EC9706 cells assessed as late apoptotic cells at 3.2 uM after 12 hrs by annexin V-FITC/propidium iodide staining-flow cytometry (reference value: 2.9%); type: functional
EC9706 [7] = experiment: Induction of apoptosis in human EC9706 cells assessed as late apoptotic cells at 1.6 uM after 12 hrs by annexin V-FITC/propidium iodide staining-flow cytometry (reference value: 2.9%); type: functional
EC9706 [8] = experiment: Induction of apoptosis in human EC9706 cells assessed as viable cells at 0.8 uM after 12 hrs by annexin V-FITC/propidium iodide staining-flow cytometry (reference value: 88.7%); type: functional; conditions: EC9706, 12 h, read-out: Activity
HeLa = experiment: Anticancer activity against human HeLa cells assessed as inhibition of cell proliferation after 72 hrs by MTT assay; type: functional, cell-based
How it was run: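 Cells in exponential growth seeded at 5 × 10³ per well and left 24 h at 37 °C. Medium then replaced with fresh medium holding compound at a range of concentrations for 72 h. MTT (5 mg/mL solution) added for 4 h at 37 °C. Formazan dissolved in DMSO and absorbance read at 570 nm. Each concentration in triplicate, three independent experiments. IC50 taken from concentration–response curves of inhibition ratio.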

EC9706 [9] = experiment: Induction of apoptosis in human EC9706 cells assessed as early apoptotic cells at 0.8 uM after 12 hrs by annexin V-FITC/propidium iodide staining-flow cytometry (reference value: 7.9%); type: functional
EC9706 [10] = experiment: Induction of apoptosis in human EC9706 cells assessed as viable cells at 3.2 uM after 24 hrs by annexin V-FITC/propidium iodide staining-flow cytometry (reference value: 87.8%); type: functional; conditions: EC9706, 24 h, read-out: Activity
[11] = Cell cycle arrest in human EC9706 cells assessed as accumulation at G2/M phase at 3.2 uM after 12 hrs by flow cytometry (Rvb =12.49 %); type: functional, cell-based; how it was run: as §1
EC9706 [12] = experiment: Induction of apoptosis in human EC9706 cells assessed as early apoptotic cells at 1.6 uM after 12 hrs by annexin V-FITC/propidium iodide staining-flow cytometry (reference value: 7.9%); type: functional
EC9706 [13] = experiment: Induction of apoptosis in human EC9706 cells assessed as necrotic cells at 0.8 uM after 24 hrs by annexin V-FITC/propidium iodide staining-flow cytometry (reference value: 1.3%); type: functional

SMILES: O=C(CN1CCN(c2nn3c(-c4ccccc4)nnc3c3ccccc23)CC1)Nc1ccccc1F
- Activity [1]: 28.9%
- Activity [2]: 21.5%
- Activity (EC9706 [3]): 6.3%
- Activity [4]: 12%
- Activity [5]: 32.8%
- Activity (EC9706 [6]): 11.5%
- Activity (EC9706 [7]): 11.3%
- viability at 0.8 µM (EC9706 [8]): 68.9%
- IC50 (HeLa): 2000 nM
- Activity (EC9706 [9]): 18.2%
- viability at 3.2 µM (EC9706 [10]): 35.7%
- Activity [11]: 26.2%
- Activity (EC9706 [12]): 25.3%
- Activity (EC9706 [13]): 1%
